Data: ChEMBL document CHEMBL1137725, “11C-labelled PIB analogues as potential tracer agents for in vivo imaging of amyloid beta in Alzheimer's disease” (Eur J Med Chem, 2009)
Activity calls are given as the source filed them. The rule behind the calls is not given here.

How the values were obtained:
[1] = test system: Intestine; assay: Biodistribution in NMRI mouse intestine at 37 MBq/mL, iv after 2 mins postinjection by gamma counting; assay type: ADME, organism-based; conditions: in vivo
Method in brief: (§1)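 Normal mice given the 11C tracer i.v.; killed by decapitation at 2 or 60 min p.i. (n = 4 per time point). Blood collected in tared tube and weighed; organs dissected and weighed, then gamma-counted. Counts background-corrected and expressed as %ID per organ or %ID/g tissue.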

[2] = Biodistribution in NMRI mouse cerebrum at 37 MBq/mL, iv after 60 mins postinjection by gamma counting; assay type: ADME, organism-based; conditions: in vivo, 1 h; method in brief: as §1
[3] = Biodistribution in NMRI mouse cerebrum at 37 MBq/mL, iv after 2 mins postinjection assessed per gram of tissue by gamma counting; assay type: ADME, organism-based; conditions: in vivo; method in brief: as §1
[4] = test system: Blood; assay: Biodistribution in NMRI mouse blood at 37 MBq/mL, iv after 60 mins postinjection by gamma counting; assay type: ADME, organism-based; conditions: in vivo, 1 h; method in brief: as §1
[5] = Biodistribution in NMRI mouse hepatobiliary system at 37 MBq/mL, iv after 60 mins postinjection by gamma counting; assay type: ADME, organism-based; conditions: in vivo, 1 h; method in brief: as §1
[6] = test system: Cerebellum; assay: Biodistribution in NMRI mouse cerebellum at 37 MBq/mL, iv after 60 mins postinjection assessed per gram of tissue by gamma counting; assay type: ADME, organism-based; conditions: in vivo, 1 h; method in brief: as §1
[7] = test system: Blood; assay: Biodistribution in NMRI mouse blood at 37 MBq/mL, iv after 2 mins postinjection by gamma counting; assay type: ADME, organism-based; conditions: in vivo; method in brief: as §1
[8] = test system: Liver; assay: Biodistribution in NMRI mouse liver at 37 MBq/mL, iv after 2 mins postinjection by gamma counting; assay type: ADME, organism-based; conditions: in vivo; method in brief: as §1
[9] = test system: Cerebellum; assay: Biodistribution in NMRI mouse cerebellum at 37 MBq/mL, iv after 2 mins postinjection assessed per gram of tissue by gamma counting; assay type: ADME, organism-based; conditions: in vivo; method in brief: as §1
[10] = test system: Blood; assay: Biodistribution in NMRI mouse blood at 37 MBq/mL, iv after 60 mins postinjection assessed per gram of tissue by gamma counting; assay type: ADME, organism-based; conditions: in vivo, 1 h; method in brief: as §1
[11] = Biodistribution in NMRI mouse cerebrum at 37 MBq/mL, iv after 2 mins postinjection by gamma counting; assay type: ADME, organism-based; conditions: in vivo; method in brief: as §1
[12] = test system: Cerebellum; assay: Biodistribution in NMRI mouse cerebellum at 37 MBq/mL, iv after 2 mins postinjection by gamma counting; assay type: ADME, organism-based; conditions: in vivo; method in brief: as §1
[13] = test system: Kidney; assay: Biodistribution in NMRI mouse kidney at 37 MBq/mL, iv after 2 mins postinjection by gamma counting; assay type: ADME, organism-based; conditions: in vivo; method in brief: as §1
[14] = test system: Cerebellum; assay: Biodistribution in NMRI mouse cerebellum at 37 MBq/mL, iv after 60 mins postinjection by gamma counting; assay type: ADME, organism-based; conditions: in vivo, 1 h; method in brief: as §1
[15] = Biodistribution in NMRI mouse cerebrum at 37 MBq/mL, iv after 60 mins postinjection assessed per gram of tissue by gamma counting; assay type: ADME, organism-based; conditions: in vivo, 1 h; method in brief: as §1
[16] = test system: Kidney; assay: Biodistribution in NMRI mouse kidney at 37 MBq/mL, iv after 60 mins postinjection by gamma counting; assay type: ADME, organism-based; conditions: in vivo, 1 h; method in brief: as §1
[17] = test system: Blood; assay: Biodistribution in NMRI mouse blood at 37 MBq/mL, iv after 2 mins postinjection assessed per gram of tissue by gamma counting; assay type: ADME, organism-based; conditions: in vivo; method in brief: as §1
[18] = test system: Liver; assay: Biodistribution in NMRI mouse liver at 37 MBq/mL, iv after 60 mins postinjection by gamma counting; assay type: ADME, organism-based; conditions: in vivo, 1 h; method in brief: as §1
[19] = Biodistribution in NMRI mouse urine at 37 MBq/mL, iv after 2 mins postinjection by gamma counting; assay type: ADME, organism-based; conditions: in vivo; method in brief: as §1
[20] = test system: Kidney; assay: Biodistribution in NMRI mouse kidney at 37 MBq/mL, iv after 2 mins postinjection assessed per gram of tissue by gamma counting; assay type: ADME, organism-based; conditions: in vivo; method in brief: as §1
[21] = test system: Liver; assay: Biodistribution in NMRI mouse liver at 37 MBq/mL, iv after 60 mins postinjection assessed per gram of tissue by gamma counting; assay type: ADME, organism-based; conditions: in vivo, 1 h; method in brief: as §1
[22] = Biodistribution in NMRI mouse urine at 37 MBq/mL, iv after 60 mins postinjection by gamma counting; assay type: ADME, organism-based; conditions: in vivo, 1 h; method in brief: as §1
[23] = test system: Kidney; assay: Biodistribution in NMRI mouse kidney at 37 MBq/mL, iv after 60 mins postinjection assessed per gram of tissue by gamma counting; assay type: ADME, organism-based; conditions: in vivo, 1 h; method in brief: as §1
[24] = Partition coefficient, log P in Octanol and 0.025 M phosphate buffer at pH7.4 by gamma counter; assay type: physicochemical; conditions: octanol/0.025 M phosphate buffer, pH 7.4
Method in brief: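 HPLC-purified 11C tracer added to 1-octanol and 2 ml 0.025 M phosphate buffer pH 7.4. Vortexed 3 min at room temperature, centrifuged 2700 g for 10 min. Aliquots of each phase weighed and gamma-counted; P = (cpm/ml octanol)/(cpm/ml buffer). Triplicate.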

[25] = test system: Intestine; assay: Biodistribution in NMRI mouse intestine at 37 MBq/mL, iv after 60 mins postinjection by gamma counting; assay type: ADME, organism-based; conditions: in vivo, 1 h; method in brief: as §1
[26] = test system: Liver; assay: Biodistribution in NMRI mouse liver at 37 MBq/mL, iv after 2 mins postinjection assessed per gram of tissue by gamma counting; assay type: ADME, organism-based; conditions: in vivo; method in brief: as §1
[27] = test system: Blood; assay: Blood clearance in NMRI mouse assessed ratio of %ID in blood after 2 mins to %ID in blood after 60 mins at 37 MBq/mL, iv; assay type: ADME, tissue-based
Method in brief: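 Normal mice given i.v. 11C tracer; blood collected at 2 and 60 min p.i. (n = 4 per time point), weighed and gamma-counted. Clearance expressed as the ratio of %ID/g blood at 2 min to %ID/g blood at 60 min.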

[28] = target: T1, Amyloid-beta precursor protein (Homo sapiens, UniProt P05067); assay: Binding affinity to vascular beta-amyloid plaques in vibratome section of transgenic mouse overexpressing human APP at 0.1 uM by fluorescence microscopy; conditions: 1 uM, in the assay text read “at 1 uM” for “at 0.1 uM”
Method in brief: (§2)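 Vibratome sections of transgenic APP (London mutation) mouse brain cortex incubated with cold compound. Fluorescence microscopy with UV filter set (excitation 355–425 nm, emission 470 nm longpass). For co-localization, one section was incubated first with AβN25 antibody and then with compound.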

[29] = target: T1, Amyloid-beta precursor protein; assay: Binding affinity to fibrillar beta-amyloid plaques in cortex of patient with Alzheimer's disease at 1 uM by fluorescence microscopy
Method in brief: (§3)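 Paraffin 8 µm sagittal sections of transgenic APP (London mutation) mouse brain or post-mortem human AD brain; xylol and graded-ethanol deparaffinization, then 1 h incubation with cold compound; tap-water rinse, Mowiol-DABCO mounting. Fluorescence microscopy with UV filter set (excitation 355–425 nm, emission 470 nm longpass). Neighbouring sections immunostained with pan Aβ or AβN25 antibody to check co-localization.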

[30] = target: T1, Amyloid-beta precursor protein; assay: Binding affinity to beta-amyloid plaques in cortex of patient with Alzheimer's disease at 1 uM by fluorescence microscopy; method in brief: as §3
[31] = target: T1, Amyloid-beta precursor protein; assay: Binding affinity to beta-amyloid plaques in subiculum of transgenic mouse overexpressing human APP at 1 uM by fluorescence microscopy; assay type: tissue-based; method in brief: as §3
[32] = target: T1, Amyloid-beta precursor protein; assay: Displacement of [125I]IMPY from beta-amyloid plaques in brain homogenate of patient with Alzheimer's disease by gamma counting; assay type: tissue-based
Method in brief: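 Gray-matter homogenates of post-mortem AD cortex in PBS pH 7.4, about 100 mg wet tissue/ml. Incubated 2 h at 37 °C, then GF/B vacuum filtration, two PBS washes, gamma counting. Ki from non-linear regression using Ki = IC50/(1+L/Kd).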

[33] = target: T1, Amyloid-beta precursor protein; assay: Binding affinity to vascular beta-amyloid plaques in vibratome section of transgenic mouse cortex overexpressing human APP at 1 uM by fluorescence microscopy; method in brief: as §2
[34] = target: T1, Amyloid-beta precursor protein; assay: Binding affinity to core beta-amyloid plaques in vibratome section of transgenic mouse overexpressing human APP at 1 uM by fluorescence microscopy; method in brief: as §2

T1 sequence (P05067 whole entry): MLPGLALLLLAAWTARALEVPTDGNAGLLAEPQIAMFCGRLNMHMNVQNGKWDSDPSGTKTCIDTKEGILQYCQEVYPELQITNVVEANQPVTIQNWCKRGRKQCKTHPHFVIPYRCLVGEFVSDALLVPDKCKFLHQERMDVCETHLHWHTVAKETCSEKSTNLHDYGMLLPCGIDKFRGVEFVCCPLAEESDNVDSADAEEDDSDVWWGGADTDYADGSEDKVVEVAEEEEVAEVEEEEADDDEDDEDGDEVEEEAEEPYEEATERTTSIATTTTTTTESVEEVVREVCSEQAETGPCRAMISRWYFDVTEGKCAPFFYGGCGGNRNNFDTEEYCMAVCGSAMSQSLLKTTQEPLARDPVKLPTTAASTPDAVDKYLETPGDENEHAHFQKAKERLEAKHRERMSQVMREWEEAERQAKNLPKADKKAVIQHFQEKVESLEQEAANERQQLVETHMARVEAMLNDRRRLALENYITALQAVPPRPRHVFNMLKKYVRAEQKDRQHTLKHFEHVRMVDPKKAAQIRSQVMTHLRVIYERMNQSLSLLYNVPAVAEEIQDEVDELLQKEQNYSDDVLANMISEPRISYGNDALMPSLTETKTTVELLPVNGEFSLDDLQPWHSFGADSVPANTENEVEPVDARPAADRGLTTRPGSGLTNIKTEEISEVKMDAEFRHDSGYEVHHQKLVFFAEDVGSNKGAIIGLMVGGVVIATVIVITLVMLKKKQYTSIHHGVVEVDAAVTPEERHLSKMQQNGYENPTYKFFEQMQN

Row | Structure (SMILES) | Drug uptake [1] | Drug uptake [2] | Drug uptake [3] | Drug uptake [4] | Drug uptake [6] | Drug uptake [7] | Drug uptake [8] | Drug uptake [9] | Drug uptake [10] | Drug uptake [11] | Drug uptake [12] | Drug uptake [13] | Drug uptake [14] | Drug uptake [15] | Drug uptake [16] | Drug uptake [17] | Drug uptake [18] | Drug uptake [19] | Drug uptake [20] | Drug uptake [21] | also measured
1 | [11CH3]Nc1ccc(-c2nc3cc(O)ccc3s2)cc1 | 12.9 %ID | 0.03 %ID | 4.3 % ID/g | 0.5 %ID | 0.08 % ID/g | 6 %ID | 25.8 %ID | 4.4 % ID/g | 0.21 % ID/g | 1.3 %ID | 0.57 %ID | 8.1 %ID | 0.01 %ID | 0.09 % ID/g | 0.7 %ID | 2.5 % ID/g | 4.2 %ID | 0.35 %ID | 14.2 % ID/g | 2.2 % ID/g | Drug uptake [5]: 78 %ID; Drug uptake [22]: 14.6 %ID; Drug uptake [23]: 1.2 % ID/g; logD [24]: 2.48; Drug uptake [25]: 73.7 %ID; Drug uptake [26]: 12.1 % ID/g
2 | CNc1ccc(-c2nc3ccc(O)cc3s2)cc1 [PITTSBURGH COMPOUND B UNLABELLED] | 12 %ID | 0.2 %ID | 3.6 % ID/g | 2.7 %ID | 0.3 % ID/g | 7.9 %ID | 15.6 %ID | 1.6 % ID/g | 1.1 % ID/g | 1.1 %ID | 0.2 %ID | 10.3 %ID | 0 %ID | 0.6 % ID/g | 4.8 %ID | 3.1 % ID/g | 9.8 %ID | 0.2 %ID | 19.9 % ID/g | 5 % ID/g | Drug uptake [22]: 24.4 %ID; Drug uptake [23]: 9.1 % ID/g; Drug uptake [25]: 42.5 %ID; Drug uptake [26]: 7.9 % ID/g
3 | [11CH3]Nc1ccc(-c2nc3cccc(O)c3s2)cc1 | 9.4 %ID | 0.05 %ID | 2.6 % ID/g | 1.2 %ID | 0.1 % ID/g | 9.8 %ID | 27.8 %ID | 2.8 % ID/g | 0.57 % ID/g | 0.83 %ID | 0.22 %ID | 9 %ID | 0.01 %ID | 0.16 % ID/g | 2.5 %ID | 4.6 % ID/g | 7.1 %ID | 0.58 %ID | 16.9 % ID/g | 4 % ID/g | Ratio [27]: 12; Drug uptake [22]: 24.8 %ID; Drug uptake [23]: 4.8 % ID/g; logD [24]: 2.45; Drug uptake [25]: 54.7 %ID; Drug uptake [26]: 14.5 % ID/g
4 | CNc1ccc(-c2nc3cccc(O)c3s2)cc1 |  |  |  |  |  |  |  |  |  |  |  |  |  |  |  |  |  |  |  |  | Activity [28]: Active; Activity [29]: Active; Activity [30]: Active; Activity [31]: Active; Ki [32]: 0.0112 µM; Activity [33]: Active
5 | CNc1ccc(-c2nc3c(O)cccc3s2)cc1 |  |  |  |  |  |  |  |  |  |  |  |  |  |  |  |  |  |  |  |  | Activity [29]: Active; Activity [30]: Active; Activity [31]: Active; Ki [32]: 0.0188 µM
6 | [11CH3]Nc1ccc(-c2nc3c(O)cccc3s2)cc1 | 12 %ID | 0.1 %ID | 3.8 % ID/g | 2.3 %ID | 0.6 % ID/g | 13.8 %ID | 21.2 %ID | 2.7 % ID/g | 1 % ID/g | 1.2 %ID | 0.2 %ID | 10.6 %ID | 0 %ID | 0.3 % ID/g | 0.6 %ID | 6.5 % ID/g | 6.4 %ID | 0.2 %ID | 19.4 % ID/g | 3.7 % ID/g | Drug uptake [5]: 59 %ID; Ratio [27]: 6; Drug uptake [22]: 22.7 %ID; Drug uptake [23]: 1.2 % ID/g; logD [24]: 3.18; Drug uptake [25]: 52.3 %ID; Drug uptake [26]: 11.1 % ID/g
7 | CNc1ccc(-c2nc3cc(O)ccc3s2)cc1 |  |  |  |  |  |  |  |  |  |  |  |  |  |  |  |  |  |  |  |  | Activity [28]: Active; Activity [34]: Active; Activity [29]: Active; Activity [30]: Active; Activity [31]: Active; Ki [32]: 0.0115 µM; Activity [33]: Active
